Assay results: ChEMBL document CHEMBL1681781, “Structure based design and syntheses of amino-1H-pyrazole amide derivatives as selective Raf kinase inhibitors in melanoma cells” (Bioorg Med Chem, 2011)
pIC50: −log10 of the molar value. Active and inactive are the calls of the source. The rule behind the calls is not given here.

Key:
[1] = (§1) Antiproliferative activity against human A375P cells assessed as growth inhibition after 24 hrs by MTT assay; type: functional
Summary of the method: (§2)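 A375P cells kept in DMEM with 10% FBS and 1% penicillin/streptomycin at 37 °C under 5% CO2. Cells lifted with 0.05% trypsin–0.02% EDTA, seeded at 5 × 10^3 cells/well and left 24 h before dosing. Test compounds given as a 3-fold serial dilution over 12 points. Viability read by MTT reduction, absorbance at 590 nm.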

[2] = test system: HS27; assay: Antiproliferative activity against human HS27 cells assessed as growth inhibition after 24 hrs by MTT assay; type: functional; settings: HS27, 24 h
[3] = test system: A375P; assay: as §1; type: functional; summary of the method: as §2
[4] = biological target: RAF proto-oncogene serine/threonine-protein kinase (Homo sapiens, UniProt P04049); assay: Inhibition of C-Raf assessed as [33P]gamma-ATP incorporation into substrate after 40 mins by scintillation counting
Summary of the method: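 Human C-RAF (5–10 mU) in 25 mM Tris pH 7.5, 0.02 mM EGTA, 10 mM Mg acetate, with 0.66 mg/mL myelin basic protein as substrate and [γ-33P]ATP. Reaction started by adding the Mg-ATP mix and run 40 min at room temperature. Stopped with 3% phosphoric acid, spotted on P30 filtermat, washed in 75 mM phosphoric acid and methanol, then scintillation counted.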

[5] = test system: Serine/threonine-protein kinase B-raf (Homo sapiens), P15056 [V600E]; assay: Inhibition of B-Raf V600E mutant
[6] = biological target: Serine/threonine-protein kinase mTOR (Homo sapiens, UniProt P42345); assay: inhibition of mTOR

Sequence of RAF proto-oncogene serine/threonine-protein kinase (P04049 whole entry): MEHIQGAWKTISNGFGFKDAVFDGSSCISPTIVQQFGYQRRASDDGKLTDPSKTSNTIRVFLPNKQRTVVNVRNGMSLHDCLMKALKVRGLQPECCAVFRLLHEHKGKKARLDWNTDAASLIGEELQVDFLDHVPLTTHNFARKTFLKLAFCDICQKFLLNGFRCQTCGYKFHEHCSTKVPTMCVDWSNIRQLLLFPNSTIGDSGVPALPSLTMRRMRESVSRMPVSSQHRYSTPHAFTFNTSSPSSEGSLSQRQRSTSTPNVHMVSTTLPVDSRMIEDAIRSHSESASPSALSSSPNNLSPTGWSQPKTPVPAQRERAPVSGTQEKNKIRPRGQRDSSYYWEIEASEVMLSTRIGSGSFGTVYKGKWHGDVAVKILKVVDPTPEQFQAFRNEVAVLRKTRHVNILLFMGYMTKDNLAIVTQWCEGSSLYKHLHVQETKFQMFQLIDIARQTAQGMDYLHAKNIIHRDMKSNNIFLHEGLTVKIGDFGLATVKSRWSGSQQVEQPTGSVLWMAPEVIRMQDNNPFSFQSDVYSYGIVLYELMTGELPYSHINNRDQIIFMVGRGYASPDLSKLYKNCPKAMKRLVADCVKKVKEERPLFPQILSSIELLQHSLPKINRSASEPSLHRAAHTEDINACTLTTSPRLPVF
Sequence of Serine/threonine-protein kinase B-raf (Homo sapiens), P15056 [V600E] (P15056 whole entry V600E): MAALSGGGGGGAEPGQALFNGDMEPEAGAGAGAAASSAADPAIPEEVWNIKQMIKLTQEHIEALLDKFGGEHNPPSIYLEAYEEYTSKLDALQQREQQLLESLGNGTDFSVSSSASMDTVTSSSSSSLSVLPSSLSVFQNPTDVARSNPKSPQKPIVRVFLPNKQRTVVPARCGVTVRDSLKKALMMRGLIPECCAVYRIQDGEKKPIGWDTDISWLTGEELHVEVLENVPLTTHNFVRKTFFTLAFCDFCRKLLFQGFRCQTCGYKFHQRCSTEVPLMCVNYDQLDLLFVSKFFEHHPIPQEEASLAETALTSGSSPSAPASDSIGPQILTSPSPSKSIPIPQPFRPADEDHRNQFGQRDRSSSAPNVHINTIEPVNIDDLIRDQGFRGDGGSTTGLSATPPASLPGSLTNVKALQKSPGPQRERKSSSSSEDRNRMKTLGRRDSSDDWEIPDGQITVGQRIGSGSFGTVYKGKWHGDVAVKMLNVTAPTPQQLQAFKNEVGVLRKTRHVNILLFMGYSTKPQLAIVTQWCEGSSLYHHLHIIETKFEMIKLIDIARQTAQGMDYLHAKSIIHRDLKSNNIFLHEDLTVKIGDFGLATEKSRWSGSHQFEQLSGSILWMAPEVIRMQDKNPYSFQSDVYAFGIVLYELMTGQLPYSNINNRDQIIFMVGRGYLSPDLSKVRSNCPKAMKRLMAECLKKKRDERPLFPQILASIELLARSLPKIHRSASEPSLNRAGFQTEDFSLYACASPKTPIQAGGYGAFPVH

| Compound | GI50 [1] | GI50 [2] | GI50 [3] | further results |
| --- | --- | --- | --- | --- |
| COc1ccc(Cn2ncc(NC(=O)c3ccc(NC(=O)Nc4cc(N5CCOCC5)cc(C(F)(F)F)c4)cc3C)c2N)cc1 | 51.5 µM | > 30 µM |  |  |
| COc1ccc(Cn2ncc(NC(=O)c3ccc(NC(=O)Nc4nccc(C(F)(F)F)n4)cc3C)c2N)cc1 |  | > 30 µM | inactive |  |
| COc1ccc(Cn2ncc(NC(=O)c3cc(NC(=O)Nc4ccc(Cl)cc4)ccc3C)c2N)cc1 | 8.73 µM | > 30 µM |  |  |
| Cc1ccc(NC(=O)Nc2ccc(Cl)c(C(F)(F)F)c2)cc1C(=O)Nc1cnn(Cc2ccccc2)c1N | 15.9 µM | > 30 µM |  |  |
| COc1ccc(Cn2ncc(NC(=O)c3ccc(NC(=O)c4cc5ccccc5o4)cc3C)c2N)cc1 | > 30 µM | > 30 µM |  |  |
| COc1ccc(Cn2ncc(NC(=O)c3cc(NC(=O)Nc4cc(Cl)c(Cl)cc4Cl)ccc3C)c2N)cc1 | 11.4 µM | > 30 µM |  |  |
| COc1ccc(Cn2ncc(NC(=O)c3ccc(NC(=O)Nc4ccc(Cl)c(Cl)c4)cc3C)c2N)cc1 | 4.12 µM | > 30 µM |  |  |
| COc1ccc(Cn2ncc(NC(=O)c3ccc(NC(=O)Nc4cccc(Cl)c4)cc3C)c2N)cc1 | 36.5 µM | > 30 µM |  |  |
| COc1ccc(Cn2ncc(NC(=O)c3cc(NC(=O)c4cnn(-c5ccc(Cl)cc5)c4C(F)(F)F)ccc3C)c2N)cc1 | > 30 µM | > 30 µM |  |  |
| COc1ccc(Cn2ncc(NC(=O)c3cc(NC(=O)c4ccnc(Cl)c4)ccc3C)c2N)cc1 |  | > 30 µM | inactive |  |
| COc1ccc(Cn2ncc(NC(=O)c3cc(NC(=O)c4cc(N5CCN(C)CC5)cc(C(F)(F)F)c4)ccc3C)c2N)cc1 | 4.51 µM | > 30 µM |  | pIC50 [4]: 6.62; inhibition [5]: inactive |
| COc1ccc(Cn2ncc(NC(=O)c3ccc(NC(=O)c4cnccn4)cc3C)c2N)cc1 |  | > 30 µM | inactive |  |
| COc1ccc(Cn2ncc(NC(=O)c3ccc(NC(=O)c4cnn(-c5ccccc5)c4C(F)(F)F)cc3C)c2N)cc1 |  | > 30 µM | inactive |  |
| O=c1cc(N2CCOCC2)oc2c(-c3ccccc3)cccc12 [LY-294002] |  |  |  | pIC50 [6]: 5.52 |
| O=C1Nc2ccc(I)cc2C1=Cc1cc(Br)c(O)c(Br)c1 |  |  |  | pIC50 [5]: 8.41 |
| COc1ccc(Cn2ncc(NC(=O)c3ccc(NC(=O)Nc4cc(C(F)(F)F)ccc4N4CCOCC4)cc3C)c2N)cc1 | > 100 µM | > 30 µM |  |  |
| COc1ccc(Cn2ncc(NC(=O)c3cc(NC(=O)Nc4c(Cl)cccc4Cl)ccc3C)c2N)cc1 |  | > 30 µM | inactive |  |
| COc1ccc(Cn2ncc(NC(=O)c3ccc(NC(=O)Nc4cccc(C(F)(F)F)c4)cc3C)c2N)cc1 | > 30 µM | > 30 µM |  |  |

| Compound | GI50 [1] | GI50 [2] | GI50 [3] | further results |
| --- | --- | --- | --- | --- |
| COc1ccc(Cn2ncc(NC(=O)c3ccc(NC(=O)c4cc5ccccc5s4)cc3C)c2N)cc1 | > 30 µM | > 30 µM |  |  |
| COc1ccc(Cn2ncc(NC(=O)c3cc(NC(=O)Nc4cc(C)no4)ccc3C)c2N)cc1 |  | > 30 µM | inactive |  |
| COc1ccc(Cn2ncc(NC(=O)c3ccc(NC(=O)Nc4ccc(Cl)cc4)cc3C)c2N)cc1 |  | > 30 µM | inactive |  |
| COc1ccc(Cn2ncc(NC(=O)c3cc(NC(=O)NC4CCCCC4)ccc3C)c2N)cc1 |  | > 30 µM | inactive |  |
| COc1ccc(Cn2ncc(NC(=O)c3cc(NC(=O)Nc4ccc(C(F)(F)F)cc4C(F)(F)F)ccc3C)c2N)cc1 |  | > 30 µM | inactive |  |
| COc1ccc(Cn2ncc(NC(=O)c3cc(NC(=O)c4cc(-c5ccc(Cl)cc5)on4)ccc3C)c2N)cc1 | 1.39 µM | > 30 µM |  |  |
| COc1ccc(Cn2ncc(NC(=O)c3cc(NC(=O)c4cc(-n5cnc(C)c5)cc(C(F)(F)F)c4)ccc3C)c2N)cc1 | 11.3 µM | > 30 µM |  |  |
| COc1ccc(Cn2ncc(NC(=O)c3cc(NC(=O)c4cccc(C(F)(F)F)c4)ccc3C)c2N)cc1 | 5.53 µM | > 30 µM |  | pIC50 [4]: 7.65; inhibition [5]: inactive |
| COc1ccc(Cn2ncc(NC(=O)c3cc(NC(=O)c4ccc(-c5cc(C(F)(F)F)ccc5Cl)o4)ccc3C)c2N)cc1 |  | > 30 µM | inactive |  |
| COc1ccc(Cn2ncc(NC(=O)c3cc(NC(=O)c4ccc([N+](=O)[O-])c(C(F)(F)F)c4)ccc3C)c2N)cc1 | 27.9 µM | > 30 µM |  |  |
| COc1ccc(Cn2ncc(NC(=O)c3ccc(NC(=O)c4cc(-c5ccc(Cl)cc5)on4)cc3C)c2N)cc1 | 24.9 µM | > 30 µM |  |  |
| CNC(=O)c1cc(Oc2ccc(NC(=O)Nc3ccc(Cl)c(C(F)(F)F)c3)cc2)ccn1 [SORAFENIB] | 5.58 µM |  |  |  |
| COc1ccc(Cn2ncc(NC(=O)c3cc(NC(=O)Nc4cccc(Cl)c4)ccc3C)c2N)cc1 | 0.21 µM | > 30 µM |  |  |
| COc1ccc(Cn2ncc(NC(=O)c3ccc(NC(=O)Nc4ccc(Cl)c(C(F)(F)F)c4)cc3C)c2N)cc1 | 33.2 µM | > 30 µM |  | pIC50 [4]: 5.08; inhibition [5]: inactive |
| COc1ccc(Cn2ncc(NC(=O)c3cc(NC(=O)c4ncc(-c5ccncc5)s4)ccc3C)c2N)cc1 |  | > 30 µM | inactive |  |
| COc1ccc(Cn2ncc(NC(=O)c3ccc(NC(=O)c4cc(C)on4)cc3C)c2N)cc1 |  | > 30 µM | inactive |  |
| COc1ccc(Cn2ncc(NC(=O)c3cc(NC(=O)Nc4ccc(C(F)(F)F)cc4)ccc3C)c2N)cc1 | > 30 µM | > 30 µM |  |  |
| COc1ccc(Cn2ncc(NC(=O)c3ccc(NC(=O)Nc4cc(-n5cnc(C)c5)cc(C(F)(F)F)c4)cc3C)c2N)cc1 | 5.71 µM | > 30 µM |  |  |
